Test results as given in ChEMBL document CHEMBL4177749, “A Synthetic Dual Drug Sideromycin Induces Gram-Negative Bacteria To Commit Suicide with a Gram-Positive Antibiotic” (J Med Chem, 2018).
Values after ≈ are worked out from the molar mass of the structure shown.

Experiments:
Acinetobacter baumannii [1] = assay: Antibacterial activity against Acinetobacter baumannii ATCC 17961 clinical isolate after 18 hrs by broth microdilution method; format: functional; settings: ATCC 17961, 18 h
Acinetobacter baumannii [2] = assay: Antibacterial activity against Acinetobacter baumannii ATCC BAA 1797 clinical isolate after 18 hrs by broth microdilution method; format: functional; settings: ATCC BAA 1797, 18 h
Acinetobacter baumannii [3] = assay: Antibacterial activity against Acinetobacter baumannii ATCC 17978 after 18 hrs by broth microdilution method; format: functional; settings: ATCC 17978, 18 h
Acinetobacter baumannii [4] = assay: Antibacterial activity against Acinetobacter baumannii ATCC BAA 1800 clinical isolate after 18 hrs by broth microdilution method; format: functional; settings: ATCC BAA 1800, 18 h
Acinetobacter baumannii [5] = assay: Antibacterial activity against Acinetobacter baumannii ATCC BAA 1793 clinical isolate after 18 hrs by broth microdilution method; format: functional; settings: ATCC BAA 1793, 18 h
Pseudomonas aeruginosa [6] = assay: Antibacterial activity against wild type Pseudomonas aeruginosa KW799 after 18 hrs by broth microdilution method; format: functional; settings: KW799, 18 h
Acinetobacter baumannii [7] = assay: Antibacterial activity against Acinetobacter baumannii ATCC 17978 transfected with pNT255 after 18 hrs by broth microdilution method; format: functional; settings: ATCC 17978, 18 h
Escherichia coli = assay: Antibacterial activity against Escherichia coli DC0 after 18 hrs by broth microdilution method; format: functional; settings: DC0, 18 h
Acinetobacter baumannii [8] = assay: Antibacterial activity against Acinetobacter baumannii ATCC 17978 transfected with pNT255:ADC-1 after 18 hrs by broth microdilution method; format: functional; settings: ATCC 17978, 18 h
Pseudomonas aeruginosa [9] = assay: Antibacterial activity against Pseudomonas aeruginosa by broth microdilution method; format: functional
Pseudomonas aeruginosa [10] = assay: Antibacterial activity against Pseudomonas aeruginosa ATCC 27853 by broth microdilution method; format: functional
Pseudomonas aeruginosa [11] = assay: Antibacterial activity against Pseudomonas aeruginosa PAO1 ATCC […] by broth microdilution method; format: functional
Beta-lactamase = Beta-lactamase (Acinetobacter baumannii, UniProt Q9L4R5); assay: Drug metabolism assessed as Acinetobacter baumannii ADC-1-mediated (S)-N-((3-(3-Fluoro-4-(4-glycylpiperazin-1-yl)phenyl)-2-oxooxazolidin-5-yl)methyl)acetamide release at 20 uM after 40 mins by LC/MS method; format: ADME
Procedure, shortened: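 Purified ADC-1 β-lactamase (expressed as described earlier) […] with 20 μM conjugate in 50 mM sodium phosphate, pH 7.4, 1% DMSO final, room temperature, 40 min. Release of the oxazolidinone followed by LC/MS. Controls run under the same conditions: conjugate alone (20 μM) and enzyme alone (1 μM).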

MIC (Acinetobacter baumannii [1]) | MIC (Acinetobacter baumannii [2]) | MIC (Acinetobacter baumannii [3]) | MIC (Acinetobacter baumannii [4]) | MIC (Acinetobacter baumannii [5]) | MIC (Pseudomonas aeruginosa [6]) | MIC (Acinetobacter baumannii [7]) | MIC (Escherichia coli) | MIC (Acinetobacter baumannii [8]) | MIC (Pseudomonas aeruginosa [9]) | MIC (Pseudomonas aeruginosa [10]) | MIC (Pseudomonas aeruginosa [11]) | Compound | Drug metabolism (Beta-lactamase)
– | – | – | – | – | – | – | – | – | – | 0.024 µM (≈ 0.0386 µg/mL) | > 100 µM | CC(O)C(NCC(=O)NC(=O)C(CCCNC(=O)CCCCCCCCC(=O)NC(C(=O)N[C@@H]1C(=O)N2[C@@H]1SC(C)(C)[C@@H]2C(=O)O)c1ccccc1)NC(=O)C(CCCN(O)C=O)NC(=O)C(CO)NC(=O)C1CCN=C2C(NC(=O)CCC(N)=O)=Cc3cc(O)c(O)cc3N21)C(=O)NC(CO)C(=O)NC1CCCN(O)C1=O (stereo partly specified) | –
> 50 µM | > 50 µM | > 50 µM | > 50 µM | > 50 µM | > 50 µM | > 50 µM | > 50 µM | > 50 µM | – | – | – | CC(=O)NC[C@H]1CN(c2ccc(N3CCN(C(=O)CNC(=O)OCC4=C(C(=O)O)N5C(=O)[C@@H](NC(=O)C(N)c6ccccc6)[C@H]5SC4)CC3)c(F)c2)C(=O)O1 (stereo partly specified) | –
> 50 µM | > 50 µM | > 50 µM | > 50 µM | > 50 µM | > 50 µM | > 50 µM | 50 µM (≈ 20.3 µg/mL) | > 50 µM | – | – | – | CC(=O)OCC1=C(C(=O)O)N2C(=O)[C@@H](NC(=O)C(N)c3ccccc3)[C@H]2SC1 (stereo partly specified) | –

Further lines, the compound ahead of its results:

Compound | MIC (Acinetobacter baumannii [1]) | MIC (Acinetobacter baumannii [2]) | MIC (Acinetobacter baumannii [3]) | MIC (Acinetobacter baumannii [4]) | MIC (Acinetobacter baumannii [5]) | MIC (Pseudomonas aeruginosa [6]) | MIC (Acinetobacter baumannii [7]) | MIC (Escherichia coli) | MIC (Acinetobacter baumannii [8]) | MIC (Pseudomonas aeruginosa [9]) | MIC (Pseudomonas aeruginosa [10]) | MIC (Pseudomonas aeruginosa [11]) | Drug metabolism (Beta-lactamase)
CC(=O)NC[C@H]1CN(c2ccc(N3CCN(C(=O)CNC(=O)CN(CCCCNC(=O)c4cccc(O)c4O)C(=O)c4cccc(O)c4O)CC3)c(F)c2)C(=O)O1 | > 50 µM | > 50 µM | > 50 µM | > 50 µM | > 50 µM | > 50 µM | > 50 µM | > 50 µM | > 50 µM | – | – | – | –
CC(=O)Oc1cccc(C(=O)NCCCCN(CC(=O)N[C@@H](C(=O)N[C@@H]2C(=O)N3[C@@H]2SC(C)(C)[C@@H]3C(=O)O)c2ccc(O)cc2)C(=O)c2cccc(OC(C)=O)c2OC(C)=O)c1OC(C)=O | – | – | – | – | – | – | – | – | – | 0.02 to 0.16 µM (≈ 0.0187 to 0.149 µg/mL) | – | – | –
CC(=O)OCC1=C(C(=O)O)N2C(=O)[C@@H](NC(=O)C(NC(=O)CN(CCCCNC(=O)c3cccc(O)c3O)C(=O)c3cccc(O)c3O)c3ccccc3)[C@H]2SC1 (stereo partly specified) | 0.8 µM (≈ 0.645 µg/mL) | > 50 µM | 0.4 µM (≈ 0.322 µg/mL) | 25 µM (≈ 20.1 µg/mL) | 12.5 µM (≈ 10.1 µg/mL) | 0.4 µM (≈ 0.322 µg/mL) | 0.4 µM (≈ 0.322 µg/mL) | < 0.025 µM | > 50 µM | – | – | – | –
CC(=O)NC[C@H]1CN(c2ccc(N3CCN(C(=O)CNC(=O)OCC4=C(C(=O)O)N5C(=O)[C@@H](NC(=O)C(NC(=O)CN(CCCCNC(=O)c6cccc(O)c6O)C(=O)c6cccc(O)c6O)c6ccccc6)[C@H]5SC4)CC3)c(F)c2)C(=O)O1 (stereo partly specified) | 0.8 µM (≈ 0.947 µg/mL) | 6.25 µM (≈ 7.39 µg/mL) | 0.4 µM (≈ 0.473 µg/mL) | 0.8 µM (≈ 0.947 µg/mL) | 0.8 to 16 µM (≈ 0.947 to 18.9 µg/mL) | 0.2 to 0.4 µM (≈ 0.237 to 0.473 µg/mL) | 0.4 µM (≈ 0.473 µg/mL) | < 0.025 µM | 6 µM (≈ 7.1 µg/mL) | – | – | – | Metabolite_Detected
CC(=O)NC[C@H]1CN(c2ccc(N3CCN(C(=O)CN)CC3)c(F)c2)C(=O)O1 | > 50 µM | > 50 µM | > 500 µM | > 50 µM | > 50 µM | > 50 µM | > 500 µM | > 50 µM | > 500 µM | – | – | – | –
CC(=O)NC[C@H]1CN(c2ccc(N3CCN(C(=O)CO)CC3)c(F)c2)C(=O)O1 [EPEREZOLID] | – | – | > 50 µM | – | – | – | > 50 µM | – | > 50 µM | – | – | – | –
